# Assay results taken from ChEMBL document CHEMBL3797186, “Single Residue Substitutions That Confer Voltage-Gated Sodium Ion Channel Subtype Selectivity in the NaV1.7 Inhibitory Peptide GpTx-1” (J Med Chem, 2016).
# Positions of bridges follow the written chain, without caps; N, C: chain ends. Residues, ends and D or L forms follow the SMILES beside them.
# Target: Sodium channel protein type 5 subunit alpha (Homo sapiens, UniProt Q14524)
# Test: Inhibition of human Nav1.5 expressed in HEK293 cells assessed as inward peak current by ion-works quattro patch clamp electrophysiology method
# Type: cell-based
# Method in brief: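 Stable HEK293 line expressing human NaV1.5, recorded by population patch clamp on the IonWorks Quattro.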
# Sequence of Sodium channel protein type 5 subunit alpha (Q14524 whole entry): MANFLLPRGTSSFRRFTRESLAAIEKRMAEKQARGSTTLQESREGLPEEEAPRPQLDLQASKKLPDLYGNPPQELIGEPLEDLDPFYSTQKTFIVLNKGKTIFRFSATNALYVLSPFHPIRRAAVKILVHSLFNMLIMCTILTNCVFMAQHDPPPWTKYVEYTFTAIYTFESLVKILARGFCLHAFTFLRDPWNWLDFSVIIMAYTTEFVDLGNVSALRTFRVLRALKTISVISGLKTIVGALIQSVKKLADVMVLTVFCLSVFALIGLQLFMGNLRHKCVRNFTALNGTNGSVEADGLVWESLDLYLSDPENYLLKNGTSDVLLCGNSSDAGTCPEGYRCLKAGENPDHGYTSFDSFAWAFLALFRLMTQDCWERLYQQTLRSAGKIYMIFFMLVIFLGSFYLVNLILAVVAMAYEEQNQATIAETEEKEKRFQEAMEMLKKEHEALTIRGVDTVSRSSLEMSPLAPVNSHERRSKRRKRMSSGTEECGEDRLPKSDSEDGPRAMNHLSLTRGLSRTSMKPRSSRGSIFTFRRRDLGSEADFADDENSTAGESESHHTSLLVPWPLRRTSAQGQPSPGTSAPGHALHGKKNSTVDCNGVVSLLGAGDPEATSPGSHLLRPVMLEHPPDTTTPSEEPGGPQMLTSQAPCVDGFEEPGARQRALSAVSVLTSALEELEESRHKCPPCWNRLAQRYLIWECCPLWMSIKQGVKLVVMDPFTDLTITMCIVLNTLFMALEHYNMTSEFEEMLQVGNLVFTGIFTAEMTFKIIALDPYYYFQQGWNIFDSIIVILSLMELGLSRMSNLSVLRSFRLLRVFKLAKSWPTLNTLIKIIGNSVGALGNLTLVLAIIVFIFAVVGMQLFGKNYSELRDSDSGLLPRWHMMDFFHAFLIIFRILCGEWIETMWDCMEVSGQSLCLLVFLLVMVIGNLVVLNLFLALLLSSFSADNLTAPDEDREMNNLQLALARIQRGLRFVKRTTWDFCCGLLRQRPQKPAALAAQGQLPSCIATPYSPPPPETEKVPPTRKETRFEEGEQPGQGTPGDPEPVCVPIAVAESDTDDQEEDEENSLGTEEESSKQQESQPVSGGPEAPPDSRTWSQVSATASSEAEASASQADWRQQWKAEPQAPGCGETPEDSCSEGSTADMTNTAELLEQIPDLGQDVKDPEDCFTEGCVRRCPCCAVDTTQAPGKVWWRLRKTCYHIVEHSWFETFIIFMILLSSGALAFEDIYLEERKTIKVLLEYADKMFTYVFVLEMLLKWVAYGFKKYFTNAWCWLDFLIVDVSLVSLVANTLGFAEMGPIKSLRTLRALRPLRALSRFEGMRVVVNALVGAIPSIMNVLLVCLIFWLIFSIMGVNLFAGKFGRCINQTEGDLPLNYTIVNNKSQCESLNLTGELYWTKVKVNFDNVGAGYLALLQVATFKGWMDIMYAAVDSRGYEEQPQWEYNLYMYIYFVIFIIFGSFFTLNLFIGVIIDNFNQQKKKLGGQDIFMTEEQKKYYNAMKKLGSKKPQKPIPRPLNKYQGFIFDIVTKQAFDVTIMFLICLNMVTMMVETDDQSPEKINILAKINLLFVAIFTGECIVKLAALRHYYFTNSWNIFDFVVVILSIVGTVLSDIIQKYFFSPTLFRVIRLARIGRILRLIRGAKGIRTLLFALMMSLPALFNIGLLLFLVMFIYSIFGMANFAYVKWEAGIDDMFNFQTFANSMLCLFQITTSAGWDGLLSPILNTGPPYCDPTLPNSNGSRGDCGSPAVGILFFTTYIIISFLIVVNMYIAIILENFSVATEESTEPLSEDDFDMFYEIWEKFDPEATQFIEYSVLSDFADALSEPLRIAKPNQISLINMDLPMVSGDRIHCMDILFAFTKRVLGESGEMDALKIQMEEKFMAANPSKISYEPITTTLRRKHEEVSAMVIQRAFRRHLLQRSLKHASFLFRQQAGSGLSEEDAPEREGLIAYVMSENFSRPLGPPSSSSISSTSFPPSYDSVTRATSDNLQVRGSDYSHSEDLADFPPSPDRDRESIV
structure (smiles),measurement,setting,value
"CC[C@H](C)[C@@H]1NC(=O)[C@@H]2CSSC[C@@H]3NC(=O)[C@H](C(C)C)NC(=O)[C@H](CC(C)C)NC(=O)[C@H](CC(N)=O)NC(=O)[C@@H]4CCCN4C(=O)[C@H](CCCNC(=N)N)NC(=O)[C@H](CSSC[C@H](NC(=O)[C@@H](N)CCCNC(=N)N)C(=O)N[C@@H](CC(C)C)C(=O)NCC(=O)N[C@@H](Cc4ccccc4)C(=O)N[C@@H](CCSC)C(=O)N[C@@H](CCCNC(=N)N)C(=O)N[C@@H](CCCCN)C(=O)N2)NC(=O)[C@H](CSSC[C@@H](C(=O)N[C@@H](CCCCN)C(=O)N[C@@H](Cc2ccc(O)cc2)C(=O)N[C@H](C(=O)N[C@@H](Cc2ccccc2)C(N)=O)C(C)C)NC(=O)[C@H](Cc2c[nH]c4ccccc24)NC(=O)[C@H](CCCCN)NC(=O)[C@H](Cc2cnc[nH]2)NC(=O)[C@H]([C@@H](C)O)NC(=O)[C@H](CCCNC(=N)N)NC(=O)[C@H](CO)NC3=O)NC(=O)[C@H](CCCCN)NC(=O)[C@H](CC(=O)O)NC(=O)[C@H](CC(N)=O)NC(=O)[C@H](CC(=O)O)NC(=O)[C@@H]2CCCN2C1=O (H-RCLGFMRKCIPDNDKCCRPNLVCSRTHKWCKYVF-NH2; disulfide 2-17, 9-23, 16-30)",IC50,,> 5 µM
"CC[C@H](C)[C@@H]1NC(=O)[C@@H]2CSSC[C@@H]3NC(=O)[C@H](C(C)C)NC(=O)[C@H](CC(C)C)NC(=O)[C@H](CC(N)=O)NC(=O)[C@@H]4CCCN4C(=O)[C@H](CCCNC(=N)N)NC(=O)[C@H](CSSC[C@H](NC(=O)[C@@H](N)CC(=O)O)C(=O)N[C@@H](CC(C)C)C(=O)NCC(=O)N[C@@H](CCCNC(=N)N)C(=O)N[C@@H](CCSC)C(=O)N[C@@H](CCCNC(=N)N)C(=O)N[C@@H](CCCCN)C(=O)N2)NC(=O)[C@H](CSSC[C@@H](C(=O)N[C@@H](CCCCN)C(=O)N[C@@H](Cc2ccc(O)cc2)C(=O)N[C@H](C(=O)N[C@@H](Cc2ccccc2)C(N)=O)C(C)C)NC(=O)[C@H](Cc2c[nH]c4ccccc24)NC(=O)[C@H](CCCCN)NC(=O)[C@H](Cc2cnc[nH]2)NC(=O)[C@H]([C@@H](C)O)NC(=O)[C@H](CCCNC(=N)N)NC(=O)[C@H](CO)NC3=O)NC(=O)[C@H](CCCCN)NC(=O)[C@H](CC(=O)O)NC(=O)[C@H](CC(N)=O)NC(=O)[C@H](CC(=O)O)NC(=O)[C@@H]2CCCN2C1=O (H-DCLGRMRKCIPDNDKCCRPNLVCSRTHKWCKYVF-NH2; disulfide 2-17, 9-23, 16-30)",IC50,,> 5 µM
CC[C@H](C)[C@@H]1NC(=O)[C@@H]2CSSC[C@@H]3NC(=O)[C@H](C(C)C)NC(=O)[C@H](CC(C)C)NC(=O)[C@H](CC(N)=O)NC(=O)[C@@H]4CCCN4C(=O)[C@H](CCCNC(=N)N)NC(=O)[C@H](CSSC[C@H](NC(=O)[C@@H](N)CC(=O)O)C(=O)N[C@@H](CC(C)C)C(=O)NCC(=O)N[C@@H](Cc4ccccc4)C(=O)N[C@@H](CCSC)C(=O)N[C@@H](CCCNC(=N)N)C(=O)N[C@@H](CCCCN)C(=O)N2)NC(=O)[C@H](CSSC[C@@H](C(=O)N[C@@H](CCCCN)C(=O)N[C@@H](Cc2ccc(O)cc2)C(=O)N[C@H](C(=O)N[C@@H](Cc2ccccc2)C(=O)O)C(C)C)NC(=O)[C@H](Cc2c[nH]c4ccccc24)NC(=O)[C@H](CCCCN)NC(=O)[C@H](Cc2cnc[nH]2)NC(=O)[C@H]([C@@H](C)O)NC(=O)[C@H](CCCNC(=N)N)NC(=O)[C@H](CO)NC3=O)NC(=O)[C@H](CCCCN)NC(=O)[C@H](CC(=O)O)NC(=O)[C@H](CC(N)=O)NC(=O)[C@H](CC(=O)O)NC(=O)[C@@H]2CCCN2C1=O (stereo in doubt; 158),IC50,hek293,> 5 µM
"CC[C@H](C)[C@@H]1NC(=O)[C@@H]2CSSC[C@@H]3NC(=O)[C@H](C(C)C)NC(=O)[C@H](CC(C)C)NC(=O)[C@H](CC(N)=O)NC(=O)[C@H](CCCNC(=N)N)NC(=O)[C@H](CCCNC(=N)N)NC(=O)[C@H](CSSC[C@H](NC(=O)[C@@H](N)CC(=O)O)C(=O)N[C@@H](CC(C)C)C(=O)NCC(=O)N[C@@H](Cc4ccccc4)C(=O)N[C@@H](CCSC)C(=O)N[C@@H](CCCNC(=N)N)C(=O)N[C@@H](CCCCN)C(=O)N2)NC(=O)[C@H](CSSC[C@@H](C(=O)N[C@@H](CCCCN)C(=O)N[C@@H](Cc2ccc(O)cc2)C(=O)N[C@H](C(=O)N[C@@H](Cc2ccccc2)C(N)=O)C(C)C)NC(=O)[C@H](Cc2c[nH]c4ccccc24)NC(=O)[C@H](CCCCN)NC(=O)[C@H](Cc2cnc[nH]2)NC(=O)[C@H]([C@@H](C)O)NC(=O)[C@H](CCCNC(=N)N)NC(=O)[C@H](CO)NC3=O)NC(=O)[C@H](CCCCN)NC(=O)[C@H](CC(=O)O)NC(=O)[C@H](CC(N)=O)NC(=O)[C@H](CC(=O)O)NC(=O)[C@@H]2CCCN2C1=O (H-DCLGFMRKCIPDNDKCCRRNLVCSRTHKWCKYVF-NH2; disulfide 2-17, 9-23, 16-30)",IC50,,> 5 µM
"CC[C@H](C)[C@@H]1NC(=O)[C@@H]2CSSC[C@@H]3NC(=O)[C@H](CCC(=O)O)NC(=O)[C@H](CC(C)C)NC(=O)[C@H](CC(N)=O)NC(=O)[C@@H]4CCCN4C(=O)[C@H](CCCNC(=N)N)NC(=O)[C@H](CSSC[C@H](NC(=O)[C@@H](N)CC(=O)O)C(=O)N[C@@H](CC(C)C)C(=O)NCC(=O)N[C@@H](Cc4ccccc4)C(=O)N[C@@H](CCSC)C(=O)N[C@@H](CCCNC(=N)N)C(=O)N[C@@H](CCCCN)C(=O)N2)NC(=O)[C@H](CSSC[C@@H](C(=O)N[C@@H](CCCCN)C(=O)N[C@@H](Cc2ccc(O)cc2)C(=O)N[C@H](C(=O)N[C@@H](Cc2ccccc2)C(N)=O)C(C)C)NC(=O)[C@H](Cc2c[nH]c4ccccc24)NC(=O)[C@H](CCCCN)NC(=O)[C@H](Cc2cnc[nH]2)NC(=O)[C@H]([C@@H](C)O)NC(=O)[C@H](CCCNC(=N)N)NC(=O)[C@H](CO)NC3=O)NC(=O)[C@H](CCCCN)NC(=O)[C@H](CC(=O)O)NC(=O)[C@H](CC(N)=O)NC(=O)[C@H](CC(=O)O)NC(=O)[C@@H]2CCCN2C1=O (H-DCLGFMRKCIPDNDKCCRPNLECSRTHKWCKYVF-NH2; disulfide 2-17, 9-23, 16-30)",IC50,,> 5 µM
"CC[C@H](C)[C@@H]1NC(=O)[C@@H]2CSSC[C@@H]3NC(=O)[C@H](C(C)C)NC(=O)[C@H](CC(C)C)NC(=O)[C@H](CC(N)=O)NC(=O)[C@@H]4CCCN4C(=O)[C@H](CCCNC(=N)N)NC(=O)[C@H](CSSC[C@H](NC(=O)[C@@H](N)CC(=O)O)C(=O)N[C@@H](CC(C)C)C(=O)NCC(=O)N[C@@H](Cc4ccccc4)C(=O)N[C@@H](CCSC)C(=O)N[C@@H](CCCNC(=N)N)C(=O)N[C@@H](CCCCN)C(=O)N2)NC(=O)[C@H](CSSC[C@@H](C(=O)N[C@@H](CCCCN)C(=O)N[C@@H](Cc2ccc(O)cc2)C(N)=O)NC(=O)[C@H](Cc2c[nH]c4ccccc24)NC(=O)[C@H](CCCCN)NC(=O)[C@H](Cc2cnc[nH]2)NC(=O)[C@H]([C@@H](C)O)NC(=O)[C@H](CCCNC(=N)N)NC(=O)[C@H](CO)NC3=O)NC(=O)[C@H](CCCCN)NC(=O)[C@H](CC(=O)O)NC(=O)[C@H](CC(N)=O)NC(=O)[C@H](CC(=O)O)NC(=O)[C@@H]2CCCN2C1=O (H-DCLGFMRKCIPDNDKCCRPNLVCSRTHKWCKY-NH2; disulfide 2-17, 9-23, 16-30)",IC50,,> 5 µM
"CC[C@H](C)[C@@H]1NC(=O)[C@@H]2CSSC[C@@H]3NC(=O)[C@H](C(C)C)NC(=O)[C@H](CC(C)C)NC(=O)[C@H](CC(N)=O)NC(=O)[C@@H]4CCCN4C(=O)[C@H](CCCNC(=N)N)NC(=O)[C@H](CSSC[C@H](NC(=O)[C@@H](N)CCCCN)C(=O)N[C@@H](CC(C)C)C(=O)NCC(=O)N[C@@H](Cc4ccccc4)C(=O)N[C@@H](CCSC)C(=O)N[C@@H](CCCNC(=N)N)C(=O)N[C@@H](CCCCN)C(=O)N2)NC(=O)[C@H](CSSC[C@@H](C(=O)N[C@@H](CCCCN)C(=O)N[C@@H](Cc2ccc(O)cc2)C(=O)N[C@H](C(=O)N[C@@H](Cc2ccccc2)C(N)=O)C(C)C)NC(=O)[C@H](Cc2c[nH]c4ccccc24)NC(=O)[C@H](CCCCN)NC(=O)[C@H](Cc2cnc[nH]2)NC(=O)[C@H]([C@@H](C)O)NC(=O)[C@H](CCCNC(=N)N)NC(=O)[C@H](CO)NC3=O)NC(=O)[C@H](CCCCN)NC(=O)[C@H](CC(=O)O)NC(=O)[C@H](CC(N)=O)NC(=O)[C@H](CC(=O)O)NC(=O)[C@@H]2CCCN2C1=O (H-KCLGFMRKCIPDNDKCCRPNLVCSRTHKWCKYVF-NH2; disulfide 2-17, 9-23, 16-30)",IC50,,> 5 µM
"CSCC[C@@H]1NC(=O)[C@H](Cc2ccccc2)NC(=O)CNC(=O)[C@H](CC(C)C)NC(=O)[C@@H](NC(=O)[C@@H](N)CC(=O)O)CSSC[C@@H]2NC(=O)[C@@H]3CSSC[C@@H](C(=O)N[C@@H](CCCCN)C(=O)N[C@@H](Cc4ccc(O)cc4)C(=O)N[C@H](C(=O)N[C@@H](Cc4ccccc4)C(N)=O)C(C)C)NC(=O)[C@H](Cc4c[nH]c5ccccc45)NC(=O)[C@H](CCCCN)NC(=O)[C@H](Cc4cnc[nH]4)NC(=O)[C@H]([C@@H](C)O)NC(=O)[C@H](CCCNC(=N)N)NC(=O)[C@H](CO)NC(=O)[C@H](CSSC[C@H](NC(=O)[C@H](CCCCN)NC(=O)[C@H](CCCNC(=N)N)NC1=O)C(=O)N[C@@H](Cc1cnc[nH]1)C(=O)N1CCC[C@H]1C(=O)N[C@@H](CC(=O)O)C(=O)N[C@@H](CC(N)=O)C(=O)N[C@@H](CC(=O)O)C(=O)N[C@@H](CCCCN)C(=O)N3)NC(=O)[C@H](C(C)C)NC(=O)[C@H](CC(C)C)NC(=O)[C@H](CC(N)=O)NC(=O)[C@@H]1CCCN1C(=O)[C@H](CCCNC(=N)N)NC2=O (H-DCLGFMRKCHPDNDKCCRPNLVCSRTHKWCKYVF-NH2; disulfide 2-17, 9-23, 16-30)",IC50,,> 5 µM
